Test results taken from ChEMBL document CHEMBL5365542, “Difluoromethyl-1,3,4-oxadiazoles Are Selective, Mechanism-Based, and Essentially Irreversible Inhibitors of Histone Deacetylase 6” (J Med Chem, 2023).
Positions count from the first letter of the chain named. Active and inactive are the calls of the source. The rule behind the calls is not given here.

How the values were obtained:
[1] = system: T1, Histone deacetylase 6 (Danio rerio), F8W4B7 [H574A]; experiment: Irreversible inhibition of Danio rerio HDAC6 H574A mutant catalytic domain 2 assessed as enzyme catalysed ring opening by measuring reduction in 2-(Benzylamino)pyrimidine-5-carbohydrazide formation at 100 uM incubated overnight by LC-MS analysis
T1 sequence (whole entry): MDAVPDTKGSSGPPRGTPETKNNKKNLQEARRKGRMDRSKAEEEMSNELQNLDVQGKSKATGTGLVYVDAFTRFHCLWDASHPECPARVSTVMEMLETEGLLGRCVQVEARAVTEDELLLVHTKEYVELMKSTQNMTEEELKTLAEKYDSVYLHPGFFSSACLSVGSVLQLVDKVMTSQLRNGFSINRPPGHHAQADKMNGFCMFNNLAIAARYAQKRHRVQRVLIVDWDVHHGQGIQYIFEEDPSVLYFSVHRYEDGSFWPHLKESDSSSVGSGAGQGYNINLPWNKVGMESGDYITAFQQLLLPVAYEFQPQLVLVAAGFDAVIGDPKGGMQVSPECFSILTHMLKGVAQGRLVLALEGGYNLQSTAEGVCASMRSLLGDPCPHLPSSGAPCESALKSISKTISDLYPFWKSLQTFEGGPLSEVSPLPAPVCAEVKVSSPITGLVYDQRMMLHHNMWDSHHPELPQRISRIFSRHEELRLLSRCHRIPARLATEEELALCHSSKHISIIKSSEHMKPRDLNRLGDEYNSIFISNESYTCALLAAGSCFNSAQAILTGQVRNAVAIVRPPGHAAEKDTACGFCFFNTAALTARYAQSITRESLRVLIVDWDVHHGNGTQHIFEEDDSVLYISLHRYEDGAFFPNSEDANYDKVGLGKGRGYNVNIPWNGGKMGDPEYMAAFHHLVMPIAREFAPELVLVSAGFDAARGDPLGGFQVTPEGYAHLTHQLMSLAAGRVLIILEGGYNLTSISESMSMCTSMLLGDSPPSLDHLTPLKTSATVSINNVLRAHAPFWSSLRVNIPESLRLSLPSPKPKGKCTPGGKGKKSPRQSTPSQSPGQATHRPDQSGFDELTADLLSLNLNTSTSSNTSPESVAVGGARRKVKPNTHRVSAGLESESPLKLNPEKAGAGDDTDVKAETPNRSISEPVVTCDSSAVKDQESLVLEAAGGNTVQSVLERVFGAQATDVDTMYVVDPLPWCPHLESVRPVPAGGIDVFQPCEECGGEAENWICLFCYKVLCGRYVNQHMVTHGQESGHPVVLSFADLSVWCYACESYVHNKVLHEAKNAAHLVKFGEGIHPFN
Procedure, shortened: (§1)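 Zebrafish HDAC6 CD2 mutants were made by site-directed mutagenesis and expressed in BL21(DE3). Enzyme at 50 μM was incubated overnight with 100 μM inhibitor in 50 mM HEPES pH 7.5, 100 mM KCl, 1 mM TCEP, 5% glycerol; an enzyme-free control was included. Protein was methanol-precipitated and filtered, and products were analysed by C18 UPLC-MS with a 2-min gradient.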

[2] = system: T2, Histone deacetylase 6 (Danio rerio), F8W4B7 [H573A]; experiment: Irreversible inhibition of Danio rerio HDAC6 H573A mutant catalytic domain 2 assessed as enzyme catalysed ring opening by measuring reduction in 2-(Benzylamino)-N'-(2,2-difluoroacetyl)pyrimidine-5-carbohydrazide formation at 100 uM incubated overnight by LC-MS analysis; procedure, shortened: as §1
T2 sequence (whole entry): T1 sequence (whole entry) with H573A, A574H

| Structure (SMILES) | inhibition [1] | inhibition [2] |
| --- | --- | --- |
| FC(F)c1nnc(-c2cnc(NCc3ccccc3)nc2)o1 | Active | Active |
| FC(F)(F)c1nnc(-c2cnc(NCc3ccccc3)nc2)o1 | Active | Active |
